Measurements from the EternaBench riboswitch data.

System: MS2 coat protein
Assay: apparent Kd, MS2 coat protein; higher = weaker binding; RNA-MaP array; FMN 200 µM where present
Procedure, shortened: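 Stalled E. coli RNA polymerase transcribed each design on Illumina sequencing-chip clusters. The clusters were titrated with SNAP-549-labelled MS2 coat protein, starting at 0.7 or 1.5 nM and doubling up to 3 µM, first without ligand and then with constant ligand, in 100 mM Tris-HCl pH 7.5, 80 mM KCl, 4 mM MgCl2, BSA, DTT, yeast tRNA and Tween-20. Green signal was normalised to red-channel RNA signal and to the control-cluster median Fmax. The apparent Kd is the median of filtered binding-curve fits made for each cluster.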

[1] = designed as: OFF switch for flavin mononucleotide, no ligand
[2] = ligand present: flavin mononucleotide, designed as: OFF switch for flavin mononucleotide
[3] = designed as: ON switch for flavin mononucleotide, no ligand
[4] = ligand present: flavin mononucleotide, designed as: ON switch for flavin mononucleotide

Sequence | apparent Kd [1] [nM] | apparent Kd [2] [nM] | apparent Kd [3] [nM] | apparent Kd [4] [nM]
GUUUCACAUGAGGAUCACCCAUGUGAGGAUAUCGAUUUGUUAACCGUAGUUAAUAGAUCGAGAAGGCGCGUGAU | 70.6 | 68.8 | – | –
CUAAAUCAUGUAGGAUAUGGAUGGCGAAGCUACCCAGAAGGACAUGAGGAUCACCCAUGUCAGAACGUCUGCGUUCAGACGUUG | 35.7 | 217 | – | –
ACUAAUAAGUGAGGAUAUACAUAAUUCAUAUCAGUAGAAGGCACAAUCCUCUUUACAUGAGGAUCACCCAUGUUAUAUAUAUAA | 73.8 | 194 | – | –
UACAAUGGAGGAUAUAUGGUCAUACACAUGAGGAUCACCCAUGUCGCGAGUCGUGUAUCCAUAGAAGGCUGUAGUG | 13.7 | 15.6 | – | –
AAUAUGUUGCAGAAGGCCAUGUUGUGGUAGUGCCUCAUGACAUGAGGAUCACCCAUGUCUGUGAUGGAGGAUAUGCAAUAUAUU | 8.15 | 37 | – | –
AAUUAAUUAAUUAAUUGGACGAUACAUGAGGAUCACCCAUGUAAGGAUAUGCAGUGGAAUACACUGCAGAAGGUACAUACGUCC | 15.4 | 25.5 | – | –
CGCUAGUCAGGAUAUACGAACAUGUCAAAAGACGUGAAGGGACAUGAGGAUCACCCAUGUAGAAGGGACUAGCU | 27 | 182 | – | –
CUUUUGUGAGGAUAUCAGUAGUAAAAAAAUAUAAUUACUACUGAGAAGGCACAUGAGGAUCACCCAUGUUCCUC | 36.8 | 267 | – | –
GGGUACAUCGGAGGAUAUCAUGUAGAUACAUGAGGAUCACCCAUGUCGUACGAGAGUACGGAGAUUGAGAAGGCCGAUGUACCG | – | – | 31 | 14.7
GUGCCUUGGGAGAAGGUAUUAAGCAAAGCAAUAUAAGGAUAUUCAUACCGGAAACGGACAUGAGGAUCACCCAUGUGGCACAAA | – | – | 713 | 233
ACUCUACAUGAGGAUCACCCAUGUCGAGCCCAUCAAGGAUAUGGGUCUUGAUCGCGGGUGCCAGAAGGUGAUGGUU | – | – | 43.9 | 47.1
UGAUAACAUGUAGGAUAUGCAGCAUUGACCAUUGCAGAAGGACAUGAGGAUCACCCAUGUACCGAUACAAUGGGAUCACGCAAU | 15.3 | 18.5 | – | –
CCCAGAGCGUAAGGAUAUACAUGAGGAUCACCCAUGUCUACAAUAAUAGUACUAUAUGAAGUCGUGUAGAAGGUACGCGCAGGU | 41.2 | 119 | – | –
AUAUUGUGAGGAUAUCAGGUGUGCUAGCGUACUGGUACAUCUGAGAAGGCACAUGAGGAUCACCCAUGUUUCUU | 15.6 | 39.6 | – | –
UGAGACCUCACAGGAUAUGCUGGACUUUGUCCAGCAGAAGGGUGAAAACAUGAGGAUCACCCAUGUAUGGUCUCCAAAUUUAAU | – | – | 164 | 12.7
UGUCAAGCAGGAUAUGCACGUAAUAACAUGAGGAUCACCCAUGUGACCGAUUUAUAUUUUGCAGAAGGGCUUGUUU | 79.7 | 78.2 | – | –
AACGCAUGUGGAGGAUAUGCAGUUAACAUAAGCGCAGAAGGCCACAUGAGGAUCACCCAUGUCCGGCAUUAGCCGAUGUUGAUC | 509 | 114 | – | –
UGACUGCGUAGAAUUAGCAGCUGACAGGAUAUGACAUGAGGAUCACCCAUGUGAAAUAAGAAGAGUCAGAAGGGUCACGACACA | 9.51 | 8.79 | – | –
ACCUUACAUGAGGAUCACCCAUGUCAGGAUAUCUCGGGCGGCUGAGGACCAGCCGCCCAGAGAAGGGACGAGGA | 14.7 | 15.3 | – | –
AGUGUCAUCGAGAAGGCCUCAUUAACAUGAGGAUCACCCAUGUAAUAUGGGAGGAUAUCGAUGAUACAGCUACGUUUCGUAGCA | – | – | 216 | 55.2
GUCAGGAAUGUAGGAUAUCGUCAGGAUAACUGGCGAGAAGGACAUGAGGAUCACCCAUGUAAAAUGAAAGAUAAUAAACCUGGC | 19.3 | 31.1 | – | –
GGACAUCCCACAGGAUAUGCUGGACUUUGUCCAGCAGAAGGGUGAAAACAUGAGGAUCACCCAUGUAGGAUGUCCAUAUUUAAU | – | – | 112 | 643
GGGUUCAUCGGAGGAUAUCAUGUAAAUACAUGAGGAUCACCCAUGUCGAUGGAGACAUCGGAGAUUGAGAAGGCCGAUGUACCG | – | – | 186 | 9.18
UCUUUACUGGUCAGGAUAUACAUUCGCUACUCCUUGUAGAAGGGACAUGAGGAUCACCCAUGUACUUUACAUUC | 18.5 | 19.5 | – | –
UGAUAGGACAGAGGAUAUACGUGCUGGAGAUACUAGCAAAGUAUCUUGACAUGAGGAUCACCCAUGUAGAAGGCUGUCCUAUCU | 16.9 | 89.2 | – | –
AUCCUGCGAGGAUAUACAUAAUUUUUUUCGUUUUGACUCGAACAUGAGGAUCACCCAUGUAGAAGGUGCUACAC | 33.7 | 30.1 | – | –
CUGGCCCAGCCCGCCUAGUUCGGGAGAAGGAGGAGACAUGAGGAUCACCCAUGUGGCCUUAUCUCCUAGGAUAUCCCGGCGGGU | 5.32 | 17.9 | – | –
CGCUACGUUUCGUAGCAGUGUCAUCGAGAAGGCCCUGACAUGAGGAUCACCCAUGUUGUUACAUGGGAGGAUAUCGAUGAUACA | – | – | 12.8 | 4.99

Sequence | apparent Kd [1] [nM] | apparent Kd [2] [nM] | apparent Kd [3] [nM] | apparent Kd [4] [nM]
AAAUUGACGGGACAUGAGGAUCACCCAUGUGCUAGCCGGACCAGAAGGGCAGCCGGCACGUGGUUGCAGGAUAUGGCCGUCGCA | – | – | 154 | 151
UUCGCACAUGAGGAUCACCCAUGUCAGGAUAUUGUGGUGGGAACAACUGGGAAACGCACGAGAAGGGACACACA | 36.2 | 32.2 | – | –
GCAGACGUAGUGAGGAUAUGCUCUACCUCGGUAGAGCAGAAGGCACAUGAGGAUCACCCAUGUGGUUCUUCUGC | 28.2 | 339 | – | –
AUCAGCACGUCAGGAUAUACGUCACUGCGUCAGCAGUGUGGUAAGAUCACAUGAGGAUCACCCAUGUAGAAGGGACGAGCUGAU | 14.1 | 317 | – | –
GUCAUUAAACAGAAGGUGUAGUACAUGAGGAUCACCCAUGUAUAACUAACUAAAUUUGUAAUUAACAAGGAUAUGUACUAAUCG | – | – | 6.58 | 6.63
UCGAGUCAUGAGAAGGGCUGAUGUUACAUGAGGAUCACCCAUGUCAUGGGCAGGAUAUCAUUGACACGGCUGUACCUCUCUUAA | – | – | 107 | 19.3
AAAGGCCGAGGAUAUACAUGAGGAUCACCCAUGUGGACUCUGCAGAAUUGAUACCUAGGUAGAAGGUGGACCGG | 14.9 | 15.2 | – | –
GCUGCAUAGGCAGGAUAUACAAUAAUUCGAAUAAAAUAUAACGAAUUAACAUGAGGAUCACCCAUGUAGAAGGGCCUGUGCAGU | 6.32 | 10.4 | – | –
AAAAAUGGAGGAUAUACAUGAGGAUCACCCAUGUGUGGCUAUACUAUGUGCUCUUCAGGUAGAAGGCCAAAAAA | 42.6 | 201 | – | –
GAACAGGGAGGAUAUACAGAUCCUCGUGCCUGCGGACCAAGACAUGAGGAUCACCCAUGUAGAAGGCCCGAAAA | 15.3 | 10.5 | – | –
CACCGUUACCGAGGAUAUCGUACAUGAGGAUCACCCAUGUAAUAAAUGAGAAUUUCGGAUGUAUGCGAGAAGGCGGGAAUCGGC | 34.1 | 29.8 | – | –
AAUAACAGAGGAUAUACUGUUUUAUGUGUUUAUUGUUUUAAACAUGAGGAUCACCCAUGUAGAAGGCUGAGUAA | 38.9 | 39 | – | –
GCCUAGACUAGGCCCACGGCAUCACAGGAUAUGCCAAUCACAUGAGGAUCACCCAUGUCAACUCCGCAGAAGGGUGAUAUCGUG | – | – | 235 | 14.3
AUUGCCUUUGUCAGGAUAUCUGAGGUCGAAAGUGAAGAGAAGGGACAUGAGGAUCACCCAUGUAGUGGUACGCA | 144 | 431 | – | –
AUAUAUACAAAGUUACAUGAGGAUCACCCAUGUUUAUUGGGAAGAAGGGUAACAUUAUUAGAUGUAUAGGAUAUUUCACGAUUG | – | – | 513 | 320
AGCUUGAGAGGAUAUACUUGAGUGAUAAAAGUCUGAUAACUACAUGAGGAUCACCCAUGUAGAAGGCUCUAGCA | 18.3 | 47.8 | – | –
AAAGGAUCAGGAUAUGCGUGGAAAAAGUGUAUUCAAAAAAAACAUGAGGAUCACCCAUGUAGAAGGGAUCCAAA | 182 | 657 | – | –
UCAUCAGCGGGCGGGUCGGUUGGACAUGAGGAUCACCCAUGUAGAAGGACCGGUGGACUCCGCCGGUAGGAUAUACAUUUGGUG | 32.1 | 18.9 | – | –
GGGUAGAUCCGAGGAUAUACAAUCCGGAAACGGUACAUGAGGAUCACCCAUGUAGAAGGCGGAUCUACAGGUACUAAAGUAGGG | 16 | 14.2 | – | –
GUCAGCUCGUGAGGAUAUACAACAUUGCUUCGGCAGUGUAUUAAGAUCACAUGAGGAUCACCCAUGUAGAAGGCACGAGCUGAU | 14.1 | 243 | – | –
UACUGGAUUGUAGACGCGUUGCGACGAGAAGGUACACAUGAGGAUCACCCAUGUCGAGUGGGAGGUAAGGAUAUUGGAUGGCGU | – | – | 293 | 211
CGAUAGGACAGAGGAUAUACACAUGAGGAUCACCCAUGUGAUUACAACGCGUAAGCUCCAAACAUGUAGAAGGCUGUCCUAUCG | 17.6 | 20.6 | – | –
GGAAAGCGAGGAUAUACAUGAGGAUCACCCAUGUUAACAAACAAACAAACAAACAAAAGUAGAAGGCGCAAAAU | 37 | 36.5 | – | –
UUUAGGAGUCAAGGAUAUGCUACCGUUUCGGUAGCAGAAGGUGAUCACAUGAGGAUCACCCAUGUAUGCAUGCGUGAGCGUGCU | – | – | 50.1 | 623
CAAUAAGACACAGGAUAUCCAGACAGGGAAGAUGGAGAAGGGUGAUCAGAAAAGACAUGAGGAUCACCCAUGUCUCGUGCGAUG | – | – | 631 | 282
AUAAAACAUGAGGAUCACCCAUGUCAACAAAGUCGAGGAUAUGGGCAAAUAAAAUAAGAACCAGAAGGCGAAUAUU | – | – | 223 | 48
GAAUUAUUGAUCCAAUUUUACAACAUGAGGAUCACCCAUGUGCAGGAUAUCGUGUGUUUUAUAUUCGAGAAGGGCAAGAACUUU | 141 | 300 | – | –
